Source: ChEMBL document CHEMBL1124233, “Clofazimine analogues active against a clofazimine-resistant organism” (J Med Chem, 1988)

Experiments:
Assay type in all cases: functional, organism-based
[1] = system: Mycolicibacterium smegmatis; assay: Concentration for 100% inhibition of growth of dapsone sensitive Mycobacterium smegmatis 607 strain in vitro
Method in brief: (§1)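 M. smegmatis ATCC607-derived strains (one of three used, including a dapsone-sensitive one) were grown in modified Kirchner's medium with 0.5% Tween 80, inoculated with 10^5 viable cells. Drugs were added in DMSO (2% final). Roller tubes were incubated at 37 °C for 72 h. Growth was read as spectrophotometric transmission.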

[2] = system: Mycolicibacterium smegmatis; assay: 100% inhibition of growth of rifampicin resistant Mycobacterium smegmatis 607 strain in vitro; method in brief: as §1
[3] = system: Mycolicibacterium smegmatis; assay: 100% inhibition of growth of clofazimine resistant Mycobacterium smegmatis 607 strain in vitro
Method in brief: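 Strain: 20× step-up clofazimine-resistant mutant of M. smegmatis ATCC607. 10^5 viable cells inoculated into modified Kirchner's medium with 0.5% Tween 80. Drugs were added in DMSO (2% final in all tubes). Roller tubes were incubated at 37 °C for 72 h. Growth was read as optical transmission in a spectrophotometer.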

| SMILES | Concentration [1] [µg/mL] | Concentration [2] [µg/mL] | Concentration [3] [µg/mL] |
| --- | --- | --- | --- |
| CC(C)CC/N=c1\cc2n(-c3ccccc3)c3ccccc3nc-2cc1Nc1ccccc1 | 2 | 2 | 20 |
| O=C1CCCN1CC/N=c1\cc2n(-c3ccc(Cl)cc3)c3ccccc3nc-2cc1Nc1ccc(Cl)cc1 | 1 | 1.6 | 20 |
| NCCCCCC/N=c1\cc2n(-c3ccc(Cl)cc3)c3ccccc3nc-2cc1Nc1ccc(Cl)cc1 | 0.3 | 0.8 | 2 |
| CC1CCC(/N=c2\cc3n(-c4ccc(Cl)cc4)c4ccccc4nc-3cc2Nc2ccc(Cl)cc2)CC1 (stereo not drawn) | 7.5 | 7.5 | 25 |
| Clc1ccc(Nc2cc3nc4ccccc4n(-c4ccc(Cl)cc4)c-3c/c2=N\CC2CCNCC2)cc1 | 0.2 | 0.2 | 0.6 |
| Clc1ccc(Nc2cc3nc4ccccc4n(-c4ccc(Cl)cc4)c-3c/c2=N\C2CCCCCC2)cc1 | 2 | 3 | 50 |
| CCN(CC)CCC/N=c1\cc2n(-c3ccc(Cl)cc3)c3ccccc3nc-2cc1Nc1ccc(Cl)cc1 | 0.2 | 0.2 | 1 |
| CC(C)CC/N=c1\cc2n(-c3ccc(Cl)cc3)c3ccccc3nc-2cc1Nc1ccc(Cl)cc1 | 2 | 3 | 80 |
| CC(C)NCCC/N=c1\cc2n(-c3ccc(Cl)cc3)c3ccccc3nc-2cc1Nc1ccc(Cl)cc1 | 0.3 | 0.2 | 2 |
| OCCNCC/N=c1\cc2n(-c3ccccc3)c3ccccc3nc-2cc1Nc1ccccc1 | 5 | 6 | 10 |
| CC(C/N=c1\cc2n(-c3ccc(Cl)cc3)c3ccccc3nc-2cc1Nc1ccc(Cl)cc1)N(C)C (stereo not drawn) | 1.2 | 6 | 16 |
| CCNCCC/N=c1\cc2n(-c3ccc(Cl)cc3)c3ccccc3nc-2cc1Nc1ccc(Cl)cc1 | 0.2 | 0.2 | 1 |
| CC(C)C/N=c1\cc2n(-c3ccc(Cl)cc3)c3ccccc3nc-2cc1Nc1ccc(Cl)cc1 | 4 | 4 | 100 |
| Clc1ccc(Nc2cc3nc4ccccc4n(-c4ccc(Cl)cc4)c-3c/c2=N\CCCN2CCCCC2)cc1 | 0.2 | 0.3 | 2 |
| CN1CCN(CCC/N=c2\cc3n(-c4ccc(Cl)cc4)c4ccccc4nc-3cc2Nc2ccc(Cl)cc2)CC1 | 0.3 | 0.3 | 1 |
| OCC/N=c1\cc2n(-c3ccccc3)c3ccc(Cl)cc3nc-2cc1Nc1ccccc1 | 2 | 4 | 100 |
| OCCC/N=c1\cc2n(-c3ccccc3)c3ccccc3nc-2cc1Nc1ccccc1 | 4 | 8 | 20 |
| c1ccc(Nc2cc3nc4ccccc4n(-c4ccccc4)c-3c/c2=N\CCN2CCCC2)cc1 | 0.4 | 0.4 | 2 |
| c1ccc(Nc2cc3nc4ccccc4n(-c4ccccc4)c-3c/c2=N\CCCN2CCCCC2)cc1 | 0.3 | 0.3 | 1 |

| SMILES | Concentration [1] [µg/mL] | Concentration [2] [µg/mL] | Concentration [3] [µg/mL] |
| --- | --- | --- | --- |
| c1ccc(Nc2cc3nc4ccccc4n(-c4ccccc4)c-3c/c2=N\C2CCCCCC2)cc1 | 2 | 2 | 20 |
| CC(C/N=c1\cc2n(-c3ccccc3)c3ccccc3nc-2cc1Nc1ccccc1)N(C)C (stereo not drawn) | 0.8 | 1 | 4 |
| CCOc1ccc(Nc2cc3nc4ccccc4n(-c4ccc(OCC)cc4)c-3c/c2=N\CCO)cc1 | 5 | 10 | 20 |
| CCN(CC)CC/N=c1\cc2n(-c3ccccc3)c3ccc(Cl)cc3nc-2cc1Nc1ccccc1 | 1 | 2 | 30 |
| CCCCN(CCCC)CCC/N=c1\cc2n(-c3ccc(Cl)cc3)c3ccccc3nc-2cc1Nc1ccc(Cl)cc1 | 0.4 | 0.8 | 12 |
| CCN1CCCC1C/N=c1\cc2n(-c3ccc(Cl)cc3)c3ccccc3nc-2cc1Nc1ccc(Cl)cc1 (stereo not drawn) | 1 | 1 | 10 |
| CCOc1ccc(Nc2cc3nc4ccccc4n(-c4ccc(OCC)cc4)c-3c/c2=N\CCN(CC)CC)cc1 | 1 | 1 | 5 |
| C/N=c1\cc2n(-c3ccc(Cl)cc3)c3ccccc3nc-2cc1Nc1ccc(Cl)cc1 | 2 | 2 | 100 |
| OCC/N=c1\cc2n(-c3ccc(Cl)cc3)c3ccccc3nc-2cc1Nc1ccc(Cl)cc1 | 2 | 2 | 20 |
| Cc1ccc(Nc2cc3nc4ccccc4n(-c4ccc(C)cc4)c-3c/c2=N\CCO)cc1 | 4 | 8 | 12 |
| CCN1CCCC(/N=c2\cc3n(-c4ccc(Cl)cc4)c4ccccc4nc-3cc2Nc2ccc(Cl)cc2)C1 (stereo not drawn) | 0.5 | 0.5 | 8 |
| c1ccc(Nc2cc3nc4ccccc4n(-c4ccccc4)c-3c/c2=N\C2CCCCC2)cc1 | 3 | 2 | 10 |
| Clc1ccc(Nc2cc3nc4ccccc4n(-c4ccc(Cl)cc4)c-3c/c2=N\CCN2CCNCC2)cc1 | 0.2 | 0.2 | 0.8 |
| NCCC/N=c1\cc2n(-c3ccc(Cl)cc3)c3ccccc3nc-2cc1Nc1ccc(Cl)cc1 | 0.3 | 0.4 | 1 |
| c1ccc(Nc2cc3nc4ccccc4n(-c4ccccc4)c-3c/c2=N\C2CCCC2)cc1 | 3 | 3 | 100 |
| CC(C)C/N=c1\cc2n(-c3ccccc3)c3ccccc3nc-2cc1Nc1ccccc1 | 2 | 3 | 20 |
| c1ccc(Nc2cc3nc4ccccc4n(-c4ccccc4)c-3c/c2=N\CCN2CCNCC2)cc1 | 0.4 | 0.4 | 1 |
| CCN(CC)CC/N=c1\cc2n(-c3ccccc3)c3ccccc3nc-2cc1Nc1ccccc1 | 0.6 | 0.8 | 6 |
| Cc1ccc(Nc2cc3nc4ccccc4n(-c4ccc(C)cc4)c-3c/c2=N\CC2CCNCC2)cc1 | 0.2 | 0.3 | 0.4 |

| SMILES | Concentration [1] [µg/mL] | Concentration [2] [µg/mL] | Concentration [3] [µg/mL] |
| --- | --- | --- | --- |
| CCN1CCCC1C/N=c1\cc2n(-c3ccccc3)c3ccccc3nc-2cc1Nc1ccccc1 (stereo not drawn) | 0.5 | 0.4 | 6 |
| Clc1ccc2c(c1)nc1cc(Nc3ccccc3)/c(=N/C3CCCCC3)cc-1n2-c1ccccc1 | 3 | 0.6 | 20 |
| CC1CCCCN1CCC/N=c1\cc2n(-c3ccc(Cl)cc3)c3ccccc3nc-2cc1Nc1ccc(Cl)cc1 (stereo not drawn) | 0.2 | 0.2 | 2 |
| Cc1ccc(Nc2cc3nc4ccccc4n(-c4ccc(C)cc4)c-3c/c2=N\C2CCCCC2)cc1 | 8 | 8 | 100 |
| N=c1cc2n(-c3ccccc3)c3ccccc3nc-2cc1Nc1ccccc1 | 3 | 8 | 12 |
| OCCNCC/N=c1\cc2n(-c3ccc(Cl)cc3)c3ccccc3nc-2cc1Nc1ccc(Cl)cc1 | 8 | 8 | 20 |
| CC(C)/N=c1\cc2n(-c3ccccc3)c3ccccc3nc-2cc1Nc1ccccc1 | 2 | 3 | 100 |
| CC/N=c1\cc2n(-c3ccc(Cl)cc3)c3ccccc3nc-2cc1Nc1ccc(Cl)cc1 | 2 | 2 | 100 |
| Cc1ccc(Nc2cc3nc4ccccc4n(-c4ccc(C)cc4)c-3c/c2=N\CC(C)C)cc1 | 2 | 3 | 100 |
| CN1CCN(CCC/N=c2\cc3n(-c4ccccc4)c4ccccc4nc-3cc2Nc2ccccc2)CC1 | 0.5 | 0.5 | 1 |
| CC(C)C/N=c1\cc2n(-c3ccccc3)c3ccc(Cl)cc3nc-2cc1Nc1ccccc1 | 2 | 3 | 100 |
| CC(C)CC/N=c1\cc2n(-c3ccccc3)c3ccc(Cl)cc3nc-2cc1Nc1ccccc1 | 3 | 3 | 100 |
| COC(C/N=c1\cc2n(-c3ccc(Cl)cc3)c3ccccc3nc-2cc1Nc1ccc(Cl)cc1)OC | 4 | 5 | 60 |
| CCCNCCC/N=c1\cc2n(-c3ccc(Cl)cc3)c3ccccc3nc-2cc1Nc1ccc(Cl)cc1 | 0.2 | 0.2 | 2 |
| Clc1ccc(Nc2cc3nc4ccccc4n(-c4ccc(Cl)cc4)c-3c/c2=N\CCCNC2CCCCC2)cc1 | 0.2 | 0.2 | 1 |
| CC(C)C(C)/N=c1\cc2n(-c3ccc(Cl)cc3)c3ccccc3nc-2cc1Nc1ccc(Cl)cc1 (stereo not drawn) | 3 | 4 | 30 |
| CC(CN(C)C)/N=c1\cc2n(-c3ccc(Cl)cc3)c3ccccc3nc-2cc1Nc1ccc(Cl)cc1 (stereo not drawn) | 0.8 | 1.2 | 16 |
| c1ccc(Nc2cc3nc4ccccc4n(-c4ccccc4)c-3c/c2=N\CC2CCCCC2)cc1 | 2 | 2 | 100 |
